Experimental data published in ChEMBL document CHEMBL1155143, “Interaction of the GraRS two-component system with the VraFG ABC transporter to support vancomycin-intermediate resistance in Staphylococcus aureus” (2007).
≈ marks a conversion by molar mass, not a printed value. Calls of active or inactive are those of the source. No cut-off for these calls is given here.

Key:
[1] = tested on: Staphylococcus aureus; test: Antimicrobial activity against vancomycin-intermediate resistant Staphylococcus aureus Mu50 graR mutant microdilution assay; type: functional
How it was run: (§1)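 Standardized CLSI broth microdilution was run in CSMHB with 10^5 CFU/ml inoculum and scored at 48 h. Values are medians of at least three independent experiments. Daptomycin MICs for Mu50 strains were read by Etest per the supplied protocol instead of microdilution.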

[2] = tested on: Staphylococcus aureus; test: Antimicrobial activity against wild type vancomycin-intermediate resistant Staphylococcus aureus Mu50 by microdilution assay; type: functional; how it was run: as §1
[3] = tested on: Staphylococcus aureus; test: Antimicrobial activity against vancomycin-intermediate resistant Staphylococcus aureus Mu50 vraG mutant microdilution assay; type: functional; how it was run: as §1
[4] = tested on: Staphylococcus aureus; test: Antimicrobial activity against wild type methicillin-resistant Staphylococcus aureus COL by microdilution assay; type: functional, organism-based; how it was run: as §1
[5] = tested on: Staphylococcus aureus; test: Antimicrobial activity against methicillin-resistant Staphylococcus aureus COL vraG mutant by microdilution assay; type: functional, organism-based; how it was run: as §1
[6] = tested on: Staphylococcus aureus; test: Antimicrobial activity against methicillin-susceptible Staphylococcus aureus RN6390 graR by microdilution assay; type: functional, organism-based; how it was run: as §1
[7] = tested on: Staphylococcus aureus; test: Antimicrobial activity against wild type methicillin-susceptible Staphylococcus aureus RN6390 by microdilution assay; type: functional, organism-based; how it was run: as §1
[8] = tested on: Staphylococcus aureus; test: Antimicrobial activity against wild type methicillin-resistant Staphylococcus aureus COL expressing pEPSA5vraFG1 plasmid by microdilution assay; type: functional, organism-based
How it was run: (§2)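 CLSI broth microdilution was run in CSMHB with 10^5 CFU/ml for strains carrying pEPSA5-based plasmids. Chloramphenicol 10 μg/ml maintained the plasmid, and growth was scored at 72 h. Media were used with or without 0.5% xylose or glucose. MIC is the median over all conditions from three independent experiments.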

[9] = tested on: Staphylococcus aureus; test: Antimicrobial activity against wild type methicillin-resistant Staphylococcus aureus COL expressing pEPSA5 plasmid by microdilution assay; type: functional, organism-based; how it was run: as §2
[10] = tested on: Staphylococcus aureus; conditions: COL
[11] = tested on: Staphylococcus aureus; test: Antimicrobial activity against methicillin-resistant Staphylococcus aureus COL graS mutant by microdilution assay; type: functional, organism-based; how it was run: as §1
[12] = tested on: Staphylococcus aureus; test: Antimicrobial activity against wild type methicillin-resistant Staphylococcus aureus COL expressing pEPSA5vraFG2 plasmid by microdilution assay; type: functional, organism-based; how it was run: as §2
[13] = tested on: Staphylococcus aureus; test: Antimicrobial activity against methicillin-susceptible Staphylococcus aureus RN6390 vraG by microdilution assay; type: functional, organism-based; how it was run: as §1
[14] = tested on: Staphylococcus aureus; test: Antimicrobial activity against methicillin-susceptible Staphylococcus aureus RN6390 graS by microdilution assay; type: functional, organism-based; how it was run: as §1
[15] = tested on: Staphylococcus aureus; test: Antimicrobial activity against methicillin-resistant Staphylococcus aureus COL graR mutant by microdilution assay; type: functional, organism-based; how it was run: as §1
[16] = tested on: Staphylococcus aureus; test: Antimicrobial activity against wild type methicillin-resistant Staphylococcus aureus COL expressing pEPSA5graRS2 plasmid by microdilution assay; type: functional, organism-based; how it was run: as §2
[17] = tested on: Staphylococcus aureus; test: Antimicrobial activity against methicillin-resistant Staphylococcus aureus COL assessed as hypersensitivity at 1 ug/ml; type: functional, organism-based
How it was run: (§3)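 Overnight CSMHB cultures (Mueller-Hinton broth with 25 μg/ml Ca2+ and 12.5 μg/ml Mg2+) were adjusted to A650 1.1 (~10^9 CFU/ml). They were diluted 200 μl per 7 ml CSMHB with or without 1 μg/ml vancomycin, and growth curves were plotted as A650 over time. Plasmid-carrying strains received 10 μg/ml chloramphenicol.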

[18] = tested on: Staphylococcus aureus; test: Antimicrobial activity against methicillin-resistant Staphylococcus aureus sacol2358 mutant assessed as hypersensitivity at 1 ug/ml; type: functional, organism-based; how it was run: as §3
[19] = tested on: Staphylococcus aureus; test: Antimicrobial activity against wild type methicillin-resistant Staphylococcus aureus COL expressing pEPSA5graRS1 plasmid by microdilution assay
[20] = tested on: Staphylococcus aureus; test: Antimicrobial activity against wild type vancomycin-intermediate resistant Staphylococcus aureus Mu50 expressing pEPSA5graRS1 plasmid by microdilution assay
[21] = tested on: Staphylococcus aureus; test: Antimicrobial activity against vancomycin-intermediate resistant Staphylococcus aureus Mu50 vraG mutant expressing pEPSA5graRS1 plasmid by microdilution assay
[22] = tested on: Staphylococcus aureus; test: Antimicrobial activity against wild type vancomycin-intermediate resistant Staphylococcus aureus Mu50 expressing pEPSA5graRS2 plasmid by microdilution assay
[23] = tested on: Staphylococcus aureus; test: Antimicrobial activity against wild type vancomycin-intermediate resistant Staphylococcus aureus Mu50 expressing pEPSA5graFG1 plasmid by microdilution assay
[24] = tested on: Staphylococcus aureus; test: Antimicrobial activity against wild type vancomycin-intermediate resistant Staphylococcus aureus Mu50 expressing pEPSA5 plasmid by microdilution assay
[25] = tested on: Staphylococcus aureus; test: Antimicrobial activity against methicillin-resistant Staphylococcus aureus COL graR mutant assessed as hypersensitivity at 1 ug/ml; type: functional, organism-based; how it was run: as §3
[26] = tested on: Staphylococcus aureus; test: Antimicrobial activity against methicillin-resistant Staphylococcus aureus sacol1355 mutant assessed as hypersensitivity at 1 ug/ml; type: functional, organism-based; how it was run: as §3
[27] = tested on: Staphylococcus aureus; test: Antimicrobial activity against methicillin-resistant Staphylococcus aureus sacol2646 mutant assessed as hypersensitivity at 1 ug/ml; type: functional, organism-based; how it was run: as §3

Compound	MIC [1]	MIC [2]	MIC [3]	further results
C/C(=C\C(=O)OCCCCCCCCC(=O)O)C[C@@H]1OC[C@H](C[C@@H]2O[C@H]2[C@@H](C)[C@H](C)O)[C@@H](O)[C@H]1O [MUPIROCIN]	0.25 µg/mL (≈ 0.499 µM)	0.25 µg/mL (≈ 0.499 µM)	0.25 µg/mL (≈ 0.499 µM)	
O=C(N[C@H](CO)[C@H](O)c1ccc([N+](=O)[O-])cc1)C(Cl)Cl [CHLORAMPHENICOL]	8 µg/mL (≈ 24.8 µM)	8 µg/mL (≈ 24.8 µM)	8 µg/mL (≈ 24.8 µM)	
CO[C@H]1/C=C/O[C@@]2(C)Oc3c(C)c(O)c4c(O)c(c(/C=N/N5CCN(C)CC5)c(O)c4c3C2=O)NC(=O)/C(C)=C\C=C\[C@H](C)[C@H](O)[C@@H](C)[C@@H](O)[C@@H](C)[C@H](OC(C)=O)[C@@H]1C [RIFAMPIN]	1020 µg/mL (≈ 1240 µM)	1020 µg/mL (≈ 1240 µM)	1020 µg/mL (≈ 1240 µM)	
POLYMYXIN B	16 µg/mL	128 µg/mL	16 µg/mL	MIC [4]: 64 µg/mL; MIC [5]: 8 µg/mL; MIC [6]: 4 µg/mL; MIC [7]: 32 µg/mL; MIC [8]: 64 µg/mL; MIC [9]: 64 µg/mL; MIC [10]: 128 µg/mL; MIC [11]: 8 µg/mL; MIC [12]: 64 µg/mL; MIC [13]: 4 µg/mL; MIC [14]: 4 µg/mL; MIC [15]: 8 µg/mL; MIC [16]: 64 µg/mL
CN(C)[C@@H]1C(O)=C(C(N)=O)C(=O)[C@@]2(O)C(O)=C3C(=O)c4c(O)cccc4[C@@](C)(O)[C@H]3C[C@@H]12 [TETRACYCLINE]	128 µg/mL (≈ 288 µM)	64 µg/mL (≈ 144 µM)	64 µg/mL (≈ 144 µM)	
NC[C@H]1O[C@H](O[C@H]2[C@H](O)[C@@H](O[C@H]3O[C@H](CO)[C@@H](O)[C@H](N)[C@H]3O)[C@H](N)C[C@@H]2N)[C@H](N)C[C@@H]1O [TOBRAMYCIN]	≥ 2050 µg/mL	≥ 2050 µg/mL	≥ 2050 µg/mL	
CC[C@H]1OC(=O)[C@H](C)[C@@H](O[C@H]2C[C@@](C)(OC)[C@@H](O)[C@H](C)O2)[C@H](C)[C@@H](O[C@@H]2O[C@H](C)C[C@H](N(C)C)[C@H]2O)[C@](C)(O)C[C@@H](C)C(=O)[C@H](C)[C@@H](O)[C@]1(C)O [ERYTHROMYCIN]	1020 µg/mL (≈ 1400 µM)	≥ 2050 µg/mL	≥ 2050 µg/mL	
N[C@@H]1CONC1=O [CYCLOSERINE]	64 µg/mL (≈ 627 µM)	128 µg/mL (≈ 1250 µM)	64 µg/mL (≈ 627 µM)	
O=C(O)c1cn(C2CC2)c2cc(N3CCNCC3)c(F)cc2c1=O [CIPROFLOXACIN]	64 µg/mL (≈ 193 µM)	32 µg/mL (≈ 96.6 µM)	64 µg/mL (≈ 193 µM)	
Cc1onc(-c2ccccc2)c1C(=O)N[C@@H]1C(=O)N2[C@@H]1SC(C)(C)[C@@H]2C(=O)O [OXACILLIN]	256 µg/mL (≈ 638 µM)	512 µg/mL (≈ 1280 µM)	1020 µg/mL (≈ 2550 µM)	
C[C@@H]1O[C@@H]1P(=O)(O)O [FOSFOMYCIN]	1020 µg/mL (≈ 7420 µM)	1020 µg/mL (≈ 7420 µM)	1020 µg/mL (≈ 7420 µM)	
CO[C@@H]1[C@@H](OC(N)=O)[C@@H](O)[C@H](Oc2ccc3c(O)c(NC(=O)c4ccc(O)c(CC=C(C)C)c4)c(=O)oc3c2C)OC1(C)C [NOVOBIOCIN]	0.25 µg/mL (≈ 0.408 µM)	0.125 µg/mL (≈ 0.204 µM)	0.125 µg/mL (≈ 0.204 µM)	
CN[C@H](CC(C)C)C(=O)N[C@H]1C(=O)N[C@@H](CC(N)=O)C(=O)N[C@H]2C(=O)N[C@H]3C(=O)N[C@H](C(=O)N[C@H](C(=O)O)c4cc(O)cc(O)c4-c4cc3ccc4O)[C@H](O)c3ccc(c(Cl)c3)Oc3cc2cc(c3O[C@@H]2O[C@H](CO)[C@@H](O)[C@H](O)[C@H]2O[C@H]2C[C@](C)(N)[C@H](O)[C@H](C)O2)Oc2ccc(cc2Cl)[C@H]1O [VANCOMYCIN]		8 µg/mL (≈ 5.52 µM)		Activity [17]: inactive; Activity [18]: inactive; MIC [19]: 8 µg/mL (≈ 5.52 µM); MIC [20]: 8 µg/mL (≈ 5.52 µM); MIC [21]: 8 µg/mL (≈ 5.52 µM); MIC [22]: 8 µg/mL (≈ 5.52 µM); MIC [23]: 8 µg/mL (≈ 5.52 µM); MIC [24]: 8 µg/mL (≈ 5.52 µM); Activity [25]: Active; Activity [26]: inactive; Activity [27]: inactive
CCCCCCCCCC(=O)N[C@@H](Cc1c[nH]c2ccccc12)C(=O)N[C@H](CC(N)=O)C(=O)N[C@@H](CC(=O)O)C(=O)N[C@@H]1C(=O)NCC(=O)N[C@@H](CCCN)C(=O)N[C@@H](CC(=O)O)C(=O)N[C@H](C)C(=O)N[C@@H](CC(=O)O)C(=O)NCC(=O)N[C@H](CO)C(=O)N[C@@H]([C@H](C)CC(=O)O)C(=O)N[C@@H](CC(=O)c2ccccc2N)C(=O)O[C@@H]1C	1 µg/mL (≈ 0.617 µM)	2 µg/mL (≈ 1.23 µM)	2 µg/mL (≈ 1.23 µM)	
CC[C@H](C)[C@@H]1NC(=O)[C@H](CO)NC(=O)[C@@H]2CCCN2C(=O)[C@H](C)NC(=O)CNC(=O)[C@H](CC(C)C)NC(=O)[C@H](CCCCN)N[C@H](CCCCN)NC(=O)[C@H](CCSC)NC(=O)[C@H](CCCNC(=N)N)NC(=O)[C@H](Cc2c[nH]c3ccccc23)NC(=O)[C@H](CCC(N)=O)NC(=O)[C@H](Cc2c[nH]c3ccccc23)NC(=O)[C@H](CCCNC(=N)N)NC(=O)[C@H](CCCNC(=N)N)NC(=O)[C@@H](NC(=O)[C@H](CCCCN)NC(=O)[C@@H](N)Cc2ccccc2)CSSC[C@@H](C(=O)N[C@H](C(=O)N[C@@H](CCCNC(=N)N)C(=O)N[C@@H](C)C(=O)N[C@@H](Cc2ccccc2)C(=O)O)C(C)C)NC(=O)[C@H]([C@@H](C)O)NC1=O [LACTOFERRICIN]	≥ 512 µg/mL	≥ 512 µg/mL	≥ 512 µg/mL	
COc1cc(Cc2cnc(N)nc2N)cc(OC)c1OC [TRIMETHOPRIM]	2 µg/mL (≈ 6.89 µM)	4 µg/mL (≈ 13.8 µM)	4 µg/mL (≈ 13.8 µM)	
